Assay results of several laboratories.
Lines come from different studies, so protocols differ. Values after ≈ are worked out from the molar mass of the structure shown.

Compound	organism	assay	system	setting	measurement	value
CCCCNC(=O)c1c(N)sc2c1CCCC2	Mycobacterium tuberculosis	microbial growth, resazurin	H37RV	–	MIC	> 300 µM
c1ccc(-c2nc(N3CCC(c4ccccn4)C3)c3ccccc3n2)cc1 (stereo not drawn)	Trypanosoma cruzi	parasite growth, imaging	U2OS	intracellular, amastigote	IC50	4.82 µM
CC1(C)S[C@@H]2[C@H](NC(=O)[C@H](N)c3ccccc3)C(=O)N2[C@H]1C(=O)O	Plesiomonas shigelloides	microbial growth, agar dilution	–	26.93 µM	inhibition	100%
CCCCNC(=O)c1c(N)sc2c1CCN(CC)C2	Mycobacterium tuberculosis	microbial growth, resazurin	H37RV	–	IC50	> 300 µM
O=[N+]([O-])c1ccc(-c2nc3cccc(O)c3[nH]2)o1	Staphylococcus haemolyticus	microbial killing	–	–	MBC	0.5 µg/mL (≈ 2.04 µM)
Cc1ccc2nc(-c3ccc(F)c(F)c3)c(CN3CCN(C4CCCCC4)CC3)n2c1	Trypanosoma cruzi	parasite growth	TULAHUEN	6 days, intracellular, amastigote	EC90	> 5 µM
O=C1NN=C(N=Cc2ccc(O)cc2O)C1=NNn1c(-c2ccccc2)nc2ccccc2c1=O	Monascus purpureus	microbial growth, broth dilution	–	–	MIC	53.5 µM (≈ 25 µg/mL)
c1ccc(-c2nc(N3CCC(c4ccccn4)C3)c3ccccc3n2)nc1 (stereo not drawn)	Trypanosoma cruzi	parasite growth, imaging	U2OS	intracellular, amastigote	IC50	1.2 µM
CCN1CCc2c(sc(N)c2C(=O)O)C1	Mycobacterium tuberculosis	microbial growth, resazurin	H37RV	–	MIC	> 400 µM
c1ccc2c(N3CCCCC3)nc(-n3cccn3)nc2c1	Trypanosoma cruzi	parasite growth, imaging	U2OS	intracellular, amastigote	IC50	8.96 µM
CCOC(=O)c1c(NC(=O)c2ccccc2)sc2c1CCN(C(=O)OC(C)(C)C)C2	Mycobacterium tuberculosis	microbial growth, resazurin	H37RV	–	MIC	> 200 µM
CC1=NN(CNC(=O)c2ccccn2)C(=O)C1=NNn1c(-c2ccccc2)nc2ccccc2c1=O	Monascus purpureus	microbial growth, broth dilution	–	–	MIC	104 µM (≈ 50 µg/mL)
Cn1cc(-c2nc(N3CCC(c4ccccn4)C3)c3ccccc3n2)cn1 (stereo not drawn)	Trypanosoma cruzi	parasite growth, imaging	U2OS	intracellular, amastigote	IC50	2.57 µM
O=C1NN=C(N=Cc2ccccc2O)C1=NNn1c(-c2ccccc2)nc2ccccc2c1=O	Monascus purpureus	microbial growth, broth dilution	–	–	MIC	111 µM (≈ 50 µg/mL)
c1ccc2c(N3CCCCC3)nc(-c3ccncn3)nc2c1	Trypanosoma cruzi	parasite growth, imaging	U2OS	intracellular, amastigote	IC50	32.4 µM
Cc1cc2nc(C(=O)N3CCOCC3)cc(-c3ccccc3Cl)c2c(C)c1-c1ccncc1	Mycobacterium tuberculosis	microbial growth	H37RV	–	MIC90	15 µM (≈ 6.87 µg/mL)
CC(C)(C)c1nc(N2CCCCC2)c2ccccc2n1	Trypanosoma cruzi	parasite growth, imaging	U2OS	intracellular, amastigote	IC50	21.5 µM
CC1=NN(CNc2c(O)c(S(=O)(=O)O)cc3ccccc23)C(=O)C1=NNn1c(-c2ccccc2)nc2ccccc2c1=O	Monascus purpureus	microbial growth, broth dilution	–	–	MIC	41.8 µM (≈ 25 µg/mL)
COc1ccccc1CNC(=O)c1cc(-c2ccccc2)sc1N	Mycobacterium tuberculosis	microbial growth, resazurin	H37RV	–	MIC	> 200 µM
COc1ccccc1-c1nc(N2CCC(c3ccccn3)C2)c2ccccc2n1 (stereo not drawn)	Trypanosoma cruzi	parasite growth, imaging	U2OS	intracellular, amastigote	IC50	0.91 µM
CCOC(=O)c1cc(-c2ccccc2)sc1NC(=O)c1c(F)c(F)c(F)c(F)c1F	Mycobacterium tuberculosis	microbial growth, resazurin	H37RV	–	MIC	> 200 µM
[H]/N=C(/N)N[C@H]1[C@H](O)[C@@H](O)[C@H](O[C@@H]2O[C@@H](C)[C@](O)(C=O)[C@H]2O[C@@H]2O[C@@H](CO)[C@H](O)[C@@H](O)[C@@H]2NC)[C@@H](N/C(N)=N\[H])[C@@H]1O	Mycobacterium tuberculosis	microbial growth, disc diffusion	ATCC25177	10 µg/disc, 12 days	inhibition zone	40 mm
COc1ccccc1CNC(=O)c1c(N)sc2c1CCCC2	Mycobacterium tuberculosis	microbial growth, resazurin	H37RV	–	MIC	316 µM (≈ 100 µg/mL)
O=C(N[C@@H](Cc1ccccc1)C(=O)c1cc(-c2ccccc2)no1)[C@H](Cc1ccccc1)NC(=O)N1CCOCC1 (mixture of isomers)	Trypanosoma cruzi	parasite growth	TULAHUEN	intracellular, amastigote	IC50	28 µM
